Source: ChEMBL document CHEMBL2176911 (J Med Chem, 2012)
The source made the active and inactive calls. The rule behind the calls is not given here.

Experiments:
HT-22 [1] = test: Neuroprotective activity against glutamate-induced toxicity in mouse HT22 cells after 24 hrs by MTS assay; assay type: functional, cell-based
[2] = target: Dual specificity tyrosine-phosphorylation-regulated kinase 1A (Mus musculus) (UniProt Q61214); test: Inhibition of DYRK1A in mouse HT22 cells at 10 uM after 4 hrs; assay type: cell-based; conditions: HT-22
HT-22 [3] = test: Inhibition of GSK3-mediated […] phosphorylation in mouse HT22 cells at 10 uM after 24 hrs by Western blot analysis in presence of MG132; assay type: cell-based
HT-22 [4] = test: Inhibition of GSK3 in mouse HT22 cells at 10 uM after 4 hrs; assay type: cell-based
[5] = target: Dual specificity protein kinase CLK3 (Mus musculus) (UniProt O35492); test: Inhibition of mouse recombinant GST-tagged CLK3 expressed in Escherichia coli using GRSRSRSRSRSR as substrate and [gamma33P]ATP at 10 uM after 30 mins by scintillation counting
How it was run: (§1)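 Radiometric kinase assay with the RS peptide as substrate and 15 μM [γ-33P]ATP.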

[6] = target: Dual specificity protein kinase CLK1 (Mus musculus) (UniProt P22518); test: Inhibition of mouse recombinant GST-tagged CLK1 expressed in Escherichia coli using GRSRSRSRSRSR as substrate and [gamma33P]ATP at 10 uM after 30 mins by scintillation counting; how it was run: as §1
[7] = target: Dual specificity tyrosine-phosphorylation-regulated kinase 1A (Homo sapiens) (UniProt Q13627); test: Inhibition of human recombinant GST-tagged DYRK1A expressed in Escherichia coli using GRSRSRSRSRSR as substrate and [gamma33P]ATP at 15 uM after 30 mins by scintillation counting
[8] = target: T1, Dual specificity tyrosine-phosphorylation-regulated kinase 2 (Homo sapiens) (UniProt Q92630); test: Inhibition of human recombinant GST-tagged DYRK2 expressed in Escherichia coli using GRSRSRSRSRSR as substrate and [gamma33P]ATP at 10 uM after 30 mins by scintillation counting
T1 sequence (whole entry): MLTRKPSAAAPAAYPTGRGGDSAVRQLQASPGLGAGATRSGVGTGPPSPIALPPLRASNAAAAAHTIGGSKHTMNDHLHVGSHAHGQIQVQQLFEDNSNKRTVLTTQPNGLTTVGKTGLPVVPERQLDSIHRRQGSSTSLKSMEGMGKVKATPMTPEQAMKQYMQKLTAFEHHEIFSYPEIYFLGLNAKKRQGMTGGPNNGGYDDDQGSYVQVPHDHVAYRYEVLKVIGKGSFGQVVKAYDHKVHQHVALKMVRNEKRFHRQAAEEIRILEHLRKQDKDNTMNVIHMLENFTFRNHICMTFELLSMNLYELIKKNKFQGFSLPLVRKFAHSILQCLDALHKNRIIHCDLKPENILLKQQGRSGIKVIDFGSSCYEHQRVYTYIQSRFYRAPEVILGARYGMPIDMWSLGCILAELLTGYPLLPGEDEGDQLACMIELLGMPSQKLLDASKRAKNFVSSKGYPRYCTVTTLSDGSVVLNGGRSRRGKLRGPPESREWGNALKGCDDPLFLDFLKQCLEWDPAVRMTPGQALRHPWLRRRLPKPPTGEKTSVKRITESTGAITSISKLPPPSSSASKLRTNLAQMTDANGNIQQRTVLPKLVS

[9] = target: Casein kinase II (Homo sapiens) (UniProt P67870+P68400+P19784); test: Inhibition of human recombinant CK2 using RRREDEESDDEE as substrate and [gamma33P]ATP at 10 uM after 30 mins by scintillation counting; assay type: protein-complex assay
[10] = Binding affinity to casein kinase 1
[11] = Inhibition of Plasmodium falciparum recombinant GSK3 expressed in Escherichia coli using YRRAAVPPSPSLSRHSSPHQ-phosphoS-EDEEE as substrate and [gamma33P]ATP after 30 mins by scintillation counting
How it was run: (§2)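 Panel of purified kinases (recombinant from several species plus native enzymes), each assayed radiometrically over a range of inhibitor concentrations; IC50 in μM calculated from the dose-response curves.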

[12] = target: Cyclin-dependent kinase 7/ cyclin H (Homo sapiens, UniProt P50613); test: Inhibition of human recombinant CDK7/cyclin H expressed in insect cell using YSPTSPSYSPTSPSYSPTSPSKKKK as substrate and [gamma33P]ATP after 30 mins by scintillation counting; how it was run: as §2
[13] = Inhibition of pig […] isolated from brain using RRKHAAIGpSAYSITA as substrate and [gamma33P]ATP after 30 mins by scintillation couting; parameters: species or system Sus scrofa; how it was run: as §2
CDK9/cyclin T1 = CDK9/cyclin T1 (Homo sapiens, UniProt P50750); test: Inhibition of human recombinant CDK9/cyclin T expressed in insect cell using YSPTSPSYSPTSPSYSPTSPSKKKK as substrate and [gamma33P]ATP after 30 mins by scintillation counting; how it was run: as §2
[14] = target: T1, Dual specificity tyrosine-phosphorylation-regulated kinase 2 (Homo sapiens); test: Binding affinity to DYRK2
[15] = target: Dual specificity protein kinase CLK4 (Mus musculus, UniProt O35493); test: Inhibition of mouse recombinant GST-tagged CLK4 expressed in Escherichia coli using GRSRSRSRSRSR as substrate and [gamma33P]ATP after 30 mins by scintillation counting
[16] = target: Dual specificity protein kinase CLK1 (Homo sapiens) (UniProt P49759); test: Binding affinity to CLK1
[17] = target: Serine/threonine-protein kinase pim-1 (Homo sapiens, UniProt P11309); test: Inhibition of human recombinant PIM1 expressed in Escherichia coli using histone H1 as substrate and [gamma33P]ATP after 30 mins by scintillation counting
[18] = target: Dual specificity tyrosine-phosphorylation-regulated kinase 1A (Rattus norvegicus) (UniProt Q63470); conditions: CD Sprague-Dawley, 4.5 to 45 uM
[19] = target: Dual specificity protein kinase CLK4 (Homo sapiens, UniProt Q9HAZ1); test: Binding affinity to CLK4
[20] = target: Dual specificity protein kinase CLK1 (Mus musculus, UniProt P22518); test: Inhibition of mouse recombinant GST-tagged CLK1 expressed in Escherichia coli using GRSRSRSRSRSR as substrate and [gamma33P]ATP after 30 mins by scintillation counting; how it was run: as §2
[21] = target: Cyclin-dependent kinase 2/cyclin A (Homo sapiens, UniProt P24941); test: Inhibition of CDK2/cyclin A using [gamma33P]ATP after 30 mins by scintillation counting; assay type: protein-complex assay; how it was run: as §2
[22] = target: Dual specificity tyrosine-phosphorylation-regulated kinase 3 (Homo sapiens, UniProt O43781); test: Inhibition of human recombinant GST-tagged DYRK3 expressed in Escherichia coli using GRSRSRSRSRSR as substrate and [gamma33P]ATP after 30 mins by scintillation counting
[23] = target: Glycogen synthase kinase-3 (Sus scrofa, UniProt B2LUN4+I6LNT8); test: Inhibition of pig GSK3alpha/beta isolated from brain using YRRAAVPPSPSLSRHSSPHQ-phosphoS-EDEEE as substrate and [gamma33P]ATP after 30 mins by scintillation counting; how it was run: as §2
[24] = target: Mitogen-activated protein kinase 1 (Rattus norvegicus, UniProt P63086); test: Inhibition of rat recombinant ERK2 using Ets1 as substrate and [gamma33P]ATP as substrate after 30 mins by scintillation counting; how it was run: as §2
[25] = target: Dual specificity tyrosine-phosphorylation-regulated kinase 2 (Homo sapiens, UniProt Q92630); test: Inhibition of human recombinant GST-tagged DYRK2 expressed in Escherichia coli using GRSRSRSRSRSR as substrate and [gamma33P]ATP after 30 mins by scintillation counting
[26] = target: Dual specificity protein kinase CLK2 (Mus musculus, UniProt O35491); test: Inhibition of mouse recombinant GST-tagged CLK2 expressed in Escherichia coli using GRSRSRSRSRSR as substrate and [gamma33P]ATP after 30 mins by scintillation counting; how it was run: as §2
[27] = Inhibition of starfish CDK1/cyclin B using histone H1 as substrate and [gamma33P]ATP after 30 mins by scintillation counting; parameters: species or system Asteroidea; how it was run: as §2
[28] = target: Dual specificity protein kinase CLK3 (Mus musculus, UniProt O35492); test: Inhibition of mouse recombinant GST-tagged CLK3 expressed in Escherichia coli using GRSRSRSRSRSR as substrate and [gamma33P]ATP after 30 mins by scintillation counting; how it was run: as §2
[29] = target: T2, Dual specificity tyrosine-phosphorylation-regulated kinase 4 (Homo sapiens, UniProt Q9NR20); test: Inhibition of human recombinant GST-tagged DYRK4 expressed in Escherichia coli using GRSRSRSRSRSR as substrate and [gamma33P]ATP after 30 mins by scintillation counting
T2 sequence (Q9NR20 whole entry): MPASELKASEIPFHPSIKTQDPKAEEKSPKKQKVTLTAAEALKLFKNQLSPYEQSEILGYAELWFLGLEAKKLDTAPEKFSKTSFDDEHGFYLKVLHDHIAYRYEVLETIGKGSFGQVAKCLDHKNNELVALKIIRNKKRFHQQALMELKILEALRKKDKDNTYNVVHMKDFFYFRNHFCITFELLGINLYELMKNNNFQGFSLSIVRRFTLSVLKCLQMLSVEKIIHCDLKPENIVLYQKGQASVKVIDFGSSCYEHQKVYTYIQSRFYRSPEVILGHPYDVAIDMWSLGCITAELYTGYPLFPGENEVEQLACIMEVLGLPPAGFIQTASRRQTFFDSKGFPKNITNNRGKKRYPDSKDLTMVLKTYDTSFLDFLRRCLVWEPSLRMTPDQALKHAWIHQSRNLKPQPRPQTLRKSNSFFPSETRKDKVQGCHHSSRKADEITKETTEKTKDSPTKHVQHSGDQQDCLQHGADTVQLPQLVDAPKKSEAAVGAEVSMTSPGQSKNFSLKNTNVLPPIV

[30] = Inhibition of Leishmania major recombinant CK1 expressed in Escherichia coli using RRKHAAIGpSAYSITA as substrate and [gamma33P]ATP after 30 mins by scintillation counting; how it was run: as §2
[31] = target: Dual specificity protein kinase CLK3 (Homo sapiens, UniProt P49761); test: Binding affinity to CLK3
Dual specificity protein kinase CLK3 (Homo sapiens, UniProt P49761), sequence (P49761 whole entry, looked up): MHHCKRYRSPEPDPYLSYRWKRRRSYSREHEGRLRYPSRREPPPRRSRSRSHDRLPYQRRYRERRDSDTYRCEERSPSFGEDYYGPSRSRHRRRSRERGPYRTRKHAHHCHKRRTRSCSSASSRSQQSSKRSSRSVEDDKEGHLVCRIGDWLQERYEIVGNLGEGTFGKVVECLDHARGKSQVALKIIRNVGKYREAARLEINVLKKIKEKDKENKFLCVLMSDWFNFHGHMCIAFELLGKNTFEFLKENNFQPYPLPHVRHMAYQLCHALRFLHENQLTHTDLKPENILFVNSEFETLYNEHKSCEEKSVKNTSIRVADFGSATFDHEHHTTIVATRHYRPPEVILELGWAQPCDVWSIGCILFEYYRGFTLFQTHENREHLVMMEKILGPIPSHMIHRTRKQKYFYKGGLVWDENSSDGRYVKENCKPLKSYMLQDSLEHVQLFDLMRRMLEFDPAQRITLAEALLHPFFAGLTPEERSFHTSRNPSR

Dual specificity protein kinase CLK3 (Mus musculus), sequence (O35492 whole entry): as the sequence (P49761 whole entry, looked up) above, with L55I, R64H, Y83C, P86S, G99A, T484S counted along it
Dual specificity protein kinase CLK1 (Mus musculus), sequence (P22518 whole entry, looked up): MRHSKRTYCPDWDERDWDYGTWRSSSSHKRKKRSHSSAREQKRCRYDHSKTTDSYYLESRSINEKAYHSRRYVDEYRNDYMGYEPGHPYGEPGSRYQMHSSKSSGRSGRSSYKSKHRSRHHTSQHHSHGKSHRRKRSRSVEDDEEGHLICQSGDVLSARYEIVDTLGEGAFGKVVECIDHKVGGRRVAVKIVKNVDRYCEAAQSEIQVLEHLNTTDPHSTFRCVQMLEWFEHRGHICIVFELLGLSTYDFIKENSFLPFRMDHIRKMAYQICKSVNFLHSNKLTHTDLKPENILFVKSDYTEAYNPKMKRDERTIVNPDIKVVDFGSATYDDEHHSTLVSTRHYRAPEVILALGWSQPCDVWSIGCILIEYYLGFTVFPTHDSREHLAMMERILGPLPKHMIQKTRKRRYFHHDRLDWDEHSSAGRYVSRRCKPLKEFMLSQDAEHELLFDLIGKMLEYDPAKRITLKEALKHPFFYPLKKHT
CDK9/cyclin T1, sequence (O60563 whole entry): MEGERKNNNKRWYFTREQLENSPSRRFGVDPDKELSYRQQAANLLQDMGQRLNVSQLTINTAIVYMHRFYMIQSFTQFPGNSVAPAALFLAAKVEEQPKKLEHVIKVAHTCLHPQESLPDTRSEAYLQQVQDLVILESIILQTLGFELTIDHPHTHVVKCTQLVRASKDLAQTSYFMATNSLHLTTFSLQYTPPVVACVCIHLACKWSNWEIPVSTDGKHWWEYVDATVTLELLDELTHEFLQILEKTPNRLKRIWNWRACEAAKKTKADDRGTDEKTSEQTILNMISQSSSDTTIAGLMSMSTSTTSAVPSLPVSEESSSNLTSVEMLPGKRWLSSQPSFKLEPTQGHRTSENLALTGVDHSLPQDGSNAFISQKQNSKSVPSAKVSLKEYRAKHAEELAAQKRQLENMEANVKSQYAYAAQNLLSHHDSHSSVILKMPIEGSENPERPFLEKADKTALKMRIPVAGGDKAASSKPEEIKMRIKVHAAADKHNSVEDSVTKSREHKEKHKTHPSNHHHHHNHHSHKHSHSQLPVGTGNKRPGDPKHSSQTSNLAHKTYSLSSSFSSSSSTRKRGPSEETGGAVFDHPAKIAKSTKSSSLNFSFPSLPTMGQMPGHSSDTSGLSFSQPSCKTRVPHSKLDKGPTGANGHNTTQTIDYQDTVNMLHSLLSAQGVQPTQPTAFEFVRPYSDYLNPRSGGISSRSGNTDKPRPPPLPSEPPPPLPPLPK
CDK9/cyclin T1, sequence (P50750 whole entry): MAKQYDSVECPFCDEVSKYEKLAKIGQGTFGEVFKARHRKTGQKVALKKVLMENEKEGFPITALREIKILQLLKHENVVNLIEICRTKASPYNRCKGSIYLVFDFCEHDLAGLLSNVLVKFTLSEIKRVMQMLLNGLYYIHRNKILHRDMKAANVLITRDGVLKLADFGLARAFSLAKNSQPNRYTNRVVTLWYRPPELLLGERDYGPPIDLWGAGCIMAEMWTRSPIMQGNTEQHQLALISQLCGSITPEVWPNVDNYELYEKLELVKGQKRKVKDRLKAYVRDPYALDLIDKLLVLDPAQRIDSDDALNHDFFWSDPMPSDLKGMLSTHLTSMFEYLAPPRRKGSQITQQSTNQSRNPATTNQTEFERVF
Mitogen-activated protein kinase 1, sequence (P63086 whole entry): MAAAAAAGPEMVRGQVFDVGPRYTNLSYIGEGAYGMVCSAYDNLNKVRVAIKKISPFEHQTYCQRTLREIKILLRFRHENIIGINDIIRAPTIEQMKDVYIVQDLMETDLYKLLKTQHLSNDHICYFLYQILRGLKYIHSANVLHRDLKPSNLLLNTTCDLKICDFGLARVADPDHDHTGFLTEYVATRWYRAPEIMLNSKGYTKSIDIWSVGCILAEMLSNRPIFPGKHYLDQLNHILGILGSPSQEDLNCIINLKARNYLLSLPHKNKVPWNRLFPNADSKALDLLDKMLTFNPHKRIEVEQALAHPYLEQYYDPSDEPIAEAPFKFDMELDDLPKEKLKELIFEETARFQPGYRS
Dual specificity protein kinase CLK3 (Mus musculus, UniProt O35492), sequence (O35492 whole entry): as the sequence (P49761 whole entry, looked up) above, with L55I, R64H, Y83C, P86S, G99A, T484S counted along it
Dual specificity protein kinase CLK4 (Mus musculus, UniProt O35493), sequence (O35493 whole entry): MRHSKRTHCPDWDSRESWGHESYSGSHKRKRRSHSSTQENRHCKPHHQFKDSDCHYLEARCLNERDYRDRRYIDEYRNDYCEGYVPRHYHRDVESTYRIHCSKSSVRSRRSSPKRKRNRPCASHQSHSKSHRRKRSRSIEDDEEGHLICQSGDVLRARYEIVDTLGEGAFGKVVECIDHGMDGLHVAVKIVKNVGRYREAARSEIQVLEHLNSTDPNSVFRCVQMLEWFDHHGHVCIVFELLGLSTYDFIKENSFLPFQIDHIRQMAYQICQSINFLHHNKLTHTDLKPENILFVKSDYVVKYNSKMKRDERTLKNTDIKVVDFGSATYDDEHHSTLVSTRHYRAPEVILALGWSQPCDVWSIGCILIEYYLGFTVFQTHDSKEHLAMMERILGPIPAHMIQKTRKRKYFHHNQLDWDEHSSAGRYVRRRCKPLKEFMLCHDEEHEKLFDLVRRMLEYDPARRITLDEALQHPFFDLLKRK
Cyclin-dependent kinase 7/ cyclin H, sequence (P51946 whole entry): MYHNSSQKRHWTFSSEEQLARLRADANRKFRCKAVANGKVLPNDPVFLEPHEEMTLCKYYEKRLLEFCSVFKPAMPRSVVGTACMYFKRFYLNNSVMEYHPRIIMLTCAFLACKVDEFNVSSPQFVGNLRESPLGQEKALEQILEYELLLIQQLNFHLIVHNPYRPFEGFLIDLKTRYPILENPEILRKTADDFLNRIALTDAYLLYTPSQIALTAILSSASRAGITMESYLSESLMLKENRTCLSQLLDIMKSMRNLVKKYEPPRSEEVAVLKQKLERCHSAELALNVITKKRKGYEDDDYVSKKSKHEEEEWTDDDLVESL
Cyclin-dependent kinase 7/ cyclin H, sequence (P50613 whole entry): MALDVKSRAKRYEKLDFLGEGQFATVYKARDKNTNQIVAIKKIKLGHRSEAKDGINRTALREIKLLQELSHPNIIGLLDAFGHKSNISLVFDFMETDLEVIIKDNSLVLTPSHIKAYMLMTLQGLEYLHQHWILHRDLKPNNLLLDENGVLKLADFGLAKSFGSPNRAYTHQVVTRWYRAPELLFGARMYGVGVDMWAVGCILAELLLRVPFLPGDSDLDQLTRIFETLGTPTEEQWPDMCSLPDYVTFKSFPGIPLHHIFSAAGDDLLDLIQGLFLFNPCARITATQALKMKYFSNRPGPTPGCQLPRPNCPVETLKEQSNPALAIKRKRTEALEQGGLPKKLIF
Dual specificity tyrosine-phosphorylation-regulated kinase 3, sequence (O43781 whole entry): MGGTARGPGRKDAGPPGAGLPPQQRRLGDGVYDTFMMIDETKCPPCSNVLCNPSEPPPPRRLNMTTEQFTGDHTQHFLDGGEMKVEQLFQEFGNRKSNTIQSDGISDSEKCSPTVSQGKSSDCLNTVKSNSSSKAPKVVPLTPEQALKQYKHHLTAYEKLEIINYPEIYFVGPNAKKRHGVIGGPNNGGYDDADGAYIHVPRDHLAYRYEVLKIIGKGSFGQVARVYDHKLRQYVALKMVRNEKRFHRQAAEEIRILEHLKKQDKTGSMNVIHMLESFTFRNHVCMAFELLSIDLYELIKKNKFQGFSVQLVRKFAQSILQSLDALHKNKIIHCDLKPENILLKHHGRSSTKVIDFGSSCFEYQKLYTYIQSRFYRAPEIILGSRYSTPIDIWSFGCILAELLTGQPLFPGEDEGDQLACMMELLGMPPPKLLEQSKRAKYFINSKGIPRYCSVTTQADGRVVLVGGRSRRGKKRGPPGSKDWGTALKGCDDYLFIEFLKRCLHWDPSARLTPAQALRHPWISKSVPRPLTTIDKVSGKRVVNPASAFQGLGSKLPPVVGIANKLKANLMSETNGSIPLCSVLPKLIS
Serine/threonine-protein kinase pim-1, sequence (P11309 whole entry): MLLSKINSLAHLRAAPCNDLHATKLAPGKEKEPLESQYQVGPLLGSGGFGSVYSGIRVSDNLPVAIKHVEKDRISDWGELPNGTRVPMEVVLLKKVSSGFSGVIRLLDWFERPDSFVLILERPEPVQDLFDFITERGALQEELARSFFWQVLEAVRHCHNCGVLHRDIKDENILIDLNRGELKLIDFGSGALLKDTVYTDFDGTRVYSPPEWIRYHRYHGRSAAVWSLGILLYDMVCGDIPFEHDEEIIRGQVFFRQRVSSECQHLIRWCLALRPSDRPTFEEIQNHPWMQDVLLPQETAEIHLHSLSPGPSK
Dual specificity protein kinase CLK1, sequence (P22518 whole entry): as the sequence (P22518 whole entry, looked up) above

## O=C1Cc2c([nH]c3ccc([N+](=O)[O-])cc23)-c2ccccc2N1
HT-22 [1]
  Activity: Active
[2]
  inhibition: inactive
HT-22 [3]
  inhibition: Active
HT-22 [4]
  inhibition: Active

## CC12CC3CC(C)(C1)CC(N)(C3)C2
[5]
  inhibition: inactive
[6]
  inhibition: inactive
[7]
  inhibition: inactive
[8]
  inhibition: inactive

## O=C1Nc2cc(Br)ccc2/C1=C1/N=c2ccccc2=C1NO
HT-22 [3]
  inhibition: Active

## COc1cc2c(cc1OC)C(=O)C(CC1CCN(Cc3ccccc3)CC1)C2 (configuration not stated)
[5]
  inhibition: inactive
[6]
  inhibition: inactive
[7]
  inhibition: inactive
[8]
  inhibition: inactive

## COc1ccc2c(c1)[nH]c1c(C)nccc12 [HARMINE]
[9]
  inhibition: inactive
[10]
  Activity: Active
[11]
  IC50: > 10000 nM
[12]
  IC50: > 10000 nM
[13]
  IC50: 1800 nM
CDK9/cyclin T1
  IC50: 720 nM
[14]
  Activity: Active
[15]
  IC50: 50 nM
[16]
  Activity: Active
[17]
  IC50: > 10000 nM
[18]
  inhibition: Active
[19]
  Activity: Active
[20]
  IC50: 72 nM
[21]
  IC50: > 30000 nM
[22]
  IC50: 210 nM
[23]
  IC50: 19000 nM
[24]
  IC50: > 30000 nM
[25]
  IC50: 120 nM
[26]
  IC50: 280 nM
[27]
  IC50: 18000 nM
[28]
  IC50: > 10000 nM
[29]
  IC50: 9500 nM
[30]
  IC50: ≥ 10000 nM
[31]
  Activity: Active
